RAD54 branch: inhibitors of human RAD54 branch migration; hit rate 0.14% among 360,000; inhibition, % at 10.4 µM; AID 602329; Q92698; RAD54 Holliday junction branch migration, FAM/BHQ fluorescence;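 active = mean normalized replicate activity at least 40 and at least half of replicates scoring 40 or more; inconclusive = only one of the two criteria met; inactive = mean below 40 and under half of replicates reaching 40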;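 note: inhibitors cause a drop in the FAM fluorescence signal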
Target sequence (Q92698 whole entry, looked up): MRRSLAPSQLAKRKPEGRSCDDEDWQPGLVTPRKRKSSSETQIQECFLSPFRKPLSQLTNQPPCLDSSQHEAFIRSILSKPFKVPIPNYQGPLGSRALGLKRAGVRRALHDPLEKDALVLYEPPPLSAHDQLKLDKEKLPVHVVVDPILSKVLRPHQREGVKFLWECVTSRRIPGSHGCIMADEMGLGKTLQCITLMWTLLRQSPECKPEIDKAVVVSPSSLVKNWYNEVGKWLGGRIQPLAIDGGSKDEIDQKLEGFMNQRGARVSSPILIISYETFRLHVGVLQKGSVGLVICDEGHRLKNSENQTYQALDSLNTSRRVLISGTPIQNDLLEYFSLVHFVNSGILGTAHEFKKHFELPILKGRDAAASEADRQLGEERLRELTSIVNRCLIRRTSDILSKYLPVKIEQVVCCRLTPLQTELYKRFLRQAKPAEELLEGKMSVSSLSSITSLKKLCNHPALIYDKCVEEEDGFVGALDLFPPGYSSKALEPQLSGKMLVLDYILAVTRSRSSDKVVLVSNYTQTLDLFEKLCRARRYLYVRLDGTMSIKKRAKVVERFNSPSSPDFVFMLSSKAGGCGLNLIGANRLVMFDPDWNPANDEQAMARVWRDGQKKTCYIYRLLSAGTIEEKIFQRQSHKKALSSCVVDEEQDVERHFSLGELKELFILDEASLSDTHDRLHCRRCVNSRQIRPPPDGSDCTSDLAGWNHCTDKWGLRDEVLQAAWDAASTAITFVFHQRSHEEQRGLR
RAD52 anneal inh: RAD52 (human) annealing inhibition; recombinant RAD52 DNA annealing, FRET fluorescence; hit rate 0.46% among 360,000; inhibition, % at 18.7 µM; P43351;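 active = every replicate showing at least 50% inhibition; inconclusive = mean inhibition at least 50% but not in every replicate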
PglD inh: blocks C. jejuni PglD acetyltransferase activity; purified PglD enzyme, DTNB colorimetric CoA detection; inhibition, % at 12.5 µM; hit rate 0.098% among 360,000; AID 602405; in the data active = inhibition above about 16%, passing the limit was not always enough; inconclusive = no clear call, values can overlap the other calls
Ecoli rRNA inh: selective bacterial rRNA inhibition in E. coli; E. coli WT GFP vs humanized-ribosome RFP mutants, fluorescence, 24 h; active compounds read low; DMSO median 0, no signal -100; GFP signal change (wild-type ribosome), % (no concentration beside the values); hit rate 1.6% among 350,000;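 active = significant combined selectivity score with lowered wild-type GFP, culture density cut under 30%, mutant RFP and density less affected; inactive = any of these conditions unmet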
E-selectin induc: E-selectin induction on HUVECs. P16581. HUVEC E-selectin immunofluorescence imaging; normalized: neutral wells 0, TNF-alpha wells 100. activation, % at 7.58 µM. hit rate 0.37% among 260,000;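 active = mean E-selectin-positive cell signal at least 10% of the positive control, reached in at least 60% of replicates, without over 20% cell loss; inconclusive = no rule given, readout overlaps actives, possibly toxicity-flagged; inactive = the rest, including those meeting only one limit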
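System: HUVEC / Compound: single concentration / Signal: immunofluorescence imaging / Read-out: percent E-selectin-positive cells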
Xi reactivation: activators of X-chromosome reactivation in mouse fibroblasts; XiGFP mouse fibroblasts, % GFP-positive cells imaging, 3 d; cells co-treated with 5-aza-dC sensitizer; scaled so ellipticine positive control = 100%; activation, % at 7.58 µM; hit rate 0.055% among 360,000; AID 743238;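 active = mean normalized replicate activation at least 10% and every replicate at or above 10%; inconclusive = only one of the two criteria met; inactive = mean below 10% and not all replicates reach 10%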
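Material: XiGFP fibroblasts, SV40-immortalized. Buffer or medium: DMEM plus 5-aza-dC sensitizer. Compound: single concentration per compound, delivered by pin transfer. Times: 3 days compound exposure. Controls: ellipticine 6 µM.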
AID977621: wild-type E. coli growth inhibition versus H69 humanized strain – H69 mutant RFP, wild-type GFP, cherry-pick, dose response; activity change, negative = inhibition at 50 µM; 1,900 tested, under 10 active; fluorescence, 24 h; shares compounds with Ecoli rRNA inh;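 active = Wild-type ribosome reporter drop at least double the humanized mutant ribosome reporter drop, growth loss under a set limit; inconclusive = no clear call, values can overlap the other calls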;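 note: wild-type GFP and H69 mutant RFP strains grown together 50/50 in each well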
AID977628: E. coli growth inhibition, wild-type GFP versus h24 humanized RFP strain, dose response, h24 mutant RFP vs wild-type GFP, cherry-pick; E. coli WT GFP strain growth, fluorescence, 24 h; shares compounds with Ecoli rRNA inh; 1,900 tested, under 10 active; activity change, negative = inhibition at 50 µM;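 active = compound lowering the normal-ribosome reporter at least twice as much as the humanized-ribosome reporter, growth loss under a set limit; inconclusive = no clear call, values can overlap the other calls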;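 note: wild-type GFP and h24 humanized RFP strains co-cultured 1 to 1 per well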
Numbers stand for hits. The list is not random: actives were taken first. Their share in the collection is about 2%.

Screening C[C@@H]1COc2cc(N3CCOCC3)ccc2S(=O)(=O)N1 returned RAD52 anneal inh inactive, Ecoli rRNA inh inactive, E-selectin induc inactive and Xi reactivation inactive.
`CCN1[C@@H]2Cn3c(ccc(-c4ccncc4)c3=O)[C@H]1[C@@H](C(=O)Nc1ccccc1)[C@@H]2CO` gave RAD54 branch inactive, RAD52 anneal inh inactive, PglD inh inactive, Ecoli rRNA inh inactive, E-selectin induc inactive and Xi reactivation inactive.
Screening COc1ccc(CN(C)C[C@H]2OCCCC[C@H](C)Oc3ccc(NC(=O)Nc4ccc5c(c4)OCO5)cc3C(=O)N([C@H](C)CO)C[C@H]2C)cc1 returned RAD54 branch inactive, RAD52 anneal inh inactive, PglD inh inactive, Ecoli rRNA inh inactive, E-selectin induc inactive and Xi reactivation inactive.
For COc1cccc(/C=C2\CCc3ccccc3C2=O)c1 the results were RAD54 branch inactive, RAD52 anneal inh inactive, PglD inh inactive, Ecoli rRNA inh inactive, E-selectin induc inactive and Xi reactivation inactive.
`CN(C(=O)c1ccc(F)cc1)c1ccc(OCC(=O)Nc2ccccc2C(=O)O)cc1` gave RAD54 branch inactive, RAD52 anneal inh inactive, PglD inh inactive, Ecoli rRNA inh -14, E-selectin induc inactive, Xi reactivation inactive, AID977621 inactive and AID977628 inconclusive.
Screening COc1ccc(C2CC(c3cccs3)=Nc3ccccc3S2)cc1 (stereo unspecified) returned RAD54 branch inactive, RAD52 anneal inh inactive, PglD inh inactive, Ecoli rRNA inh -26, AID977621 inactive and AID977628 inconclusive.
O=C1CCCN1CCCNc1ncnc2c1[nH]c1ccc(Cl)cc12 was read as RAD54 branch inactive, RAD52 anneal inh inactive, PglD inh inactive, Ecoli rRNA inh -23 and AID977621 inactive.
`COc1ccc(NC(=O)Nc2ccc3c(c2)C(=O)N([C@@H](C)CO)C[C@@H](C)[C@@H](CN(C)Cc2ccc(C(=O)O)cc2)OCCCC[C@H](C)O3)cc1` gave RAD54 branch inactive, RAD52 anneal inh inactive, PglD inh inactive, Ecoli rRNA inh inactive, E-selectin induc inactive and Xi reactivation inactive.
`Cc1ccc(NC(=O)c2ccc([N+](=O)[O-])s2)cc1S(=O)(=O)N1CCOCC1` gave RAD54 branch inactive, RAD52 anneal inh inactive, PglD inh inactive, Ecoli rRNA inh -40, Xi reactivation inactive, AID977621 inconclusive and AID977628 inactive.
COc1ccc2c3c(n(C)c2c1)[C@@H](CO)N(C(=O)Cc1ccccn1)CC31CN(CC2CCOCC2)C1 was read as RAD52 anneal inh inactive, Ecoli rRNA inh inactive, E-selectin induc inactive and Xi reactivation inactive.
Screening CCn1cc(CCC(=O)NCCc2ccccc2)c2ccccc21 returned RAD54 branch inactive, RAD52 anneal inh inactive, PglD inh inactive, Ecoli rRNA inh -19, E-selectin induc inactive, Xi reactivation inactive, AID977621 inactive and AID977628 inconclusive.
For COc1ccc(S(=O)(=O)N2CCOc3ccccc32)cc1 the results were RAD54 branch inactive, RAD52 anneal inh inactive, PglD inh inactive, Ecoli rRNA inh -22, E-selectin induc inactive, Xi reactivation inactive, AID977621 inactive and AID977628 inactive.
Screening C/C=C/c1cnc2c(c1)C(=O)N([C@H](C)CO)C[C@H](C)[C@@H](CN(C)C(=O)NCCC)O2 returned RAD54 branch inactive, RAD52 anneal inh inactive, PglD inh inactive, Ecoli rRNA inh inactive, E-selectin induc inactive and Xi reactivation inactive.
COc1ccccc1Nc1cc(C(=O)NCc2cccnc2)c2ccccc2n1 was read as RAD52 anneal inh inactive, Ecoli rRNA inh inactive, E-selectin induc inactive and Xi reactivation inactive.
`COc1ccc(NC(=O)Nc2ccc3c(c2)C(=O)N([C@@H](C)CO)C[C@@H](C)[C@H](CN(C)Cc2ccccc2)OCCCC[C@@H](C)O3)cc1` gave RAD54 branch inactive, RAD52 anneal inh inactive, PglD inh inactive, Ecoli rRNA inh inactive, E-selectin induc inactive and Xi reactivation inactive.
Screening COc1ccc(S(=O)(=O)n2cccc2)cc1 returned RAD54 branch inactive, RAD52 anneal inh inactive, PglD inh inactive, Ecoli rRNA inh -23, E-selectin induc inactive, Xi reactivation inactive, AID977621 inconclusive and AID977628 inconclusive.
Screening O=C(Nc1ccc(Nc2ccccc2)cc1)c1c(Cl)cccc1Cl returned RAD54 branch inactive, RAD52 anneal inh inactive, PglD inh inactive, Ecoli rRNA inh -34, Xi reactivation inactive and AID977621 inactive.
O=S(=O)(c1cccs1)N1CCCCN2[C@H](CO)[C@H](c3ccc(C4=CCCCC4)cc3)[C@@H]2C1 was read as RAD54 branch inactive, RAD52 anneal inh inactive and PglD inh inactive.
O=C(CCCOc1ccccc1)NCCc1nc2ccccc2[nH]1 was read as RAD54 branch inactive, RAD52 anneal inh inactive, PglD inh inactive, Ecoli rRNA inh -19, E-selectin induc inactive, Xi reactivation inactive and AID977628 inactive.
O=C(C[C@H]1CC[C@H]2[C@@H](COC[C@H](O)CN2CC2CCCCC2)O1)NCc1ccc(F)cc1 was read as RAD54 branch inactive, RAD52 anneal inh inactive, PglD inh inactive, Ecoli rRNA inh inactive, E-selectin induc inactive and Xi reactivation inactive.
`CCN(c1ccccc1)S(=O)(=O)c1ccc(Cl)c(C(=O)NCc2ccco2)c1` gave RAD54 branch inactive, RAD52 anneal inh inactive, Ecoli rRNA inh -21, Xi reactivation inactive and AID977621 inactive.
For COc1ccccc1-c1cnc2c(c1)C(=O)N([C@@H](C)CO)C[C@@H](C)[C@@H](CN(C)Cc1cccc(F)c1)O2 the results were RAD54 branch inactive, RAD52 anneal inh inactive, PglD inh inactive, Ecoli rRNA inh inactive, E-selectin induc inactive and Xi reactivation inactive.
Screening Cn1c(N)c(C(=O)COC(=O)c2cccc(S(=O)(=O)NCc3ccccc3)c2)c(=O)n(C)c1=O returned RAD54 branch inactive, RAD52 anneal inh inactive, PglD inh inactive, Ecoli rRNA inh inactive, E-selectin induc inactive and Xi reactivation inactive.
Screening COc1ccc(-c2ccc(C3[C@H]4CNC[C@@H]3N4C(=O)Nc3ccc(F)cc3)cc2)cc1 (stereo partly specified) returned RAD52 anneal inh inactive, Ecoli rRNA inh inactive, E-selectin induc inactive and Xi reactivation inactive.
Screening CO[C@@H](CN(C)C(=O)C1CCOCC1)[C@@H](C)CN(C(=O)Nc1ccc(C(F)(F)F)cc1)[C@H](C)CO returned RAD54 branch inactive, RAD52 anneal inh inactive, PglD inh inactive, Ecoli rRNA inh inactive, E-selectin induc inactive and Xi reactivation inactive.
COc1ccc(C(=O)COc2ccc(F)cc2)c(O)c1 was read as RAD54 branch inactive, RAD52 anneal inh inactive, PglD inh inactive, Ecoli rRNA inh -21, E-selectin induc inactive, Xi reactivation inactive, AID977621 inactive and AID977628 inactive.
Screening CCC(C)NC(=S)Nc1ccc2nc(N3CCN(CC)CC3)cc(C)c2c1 (stereo unspecified) returned RAD52 anneal inh inactive, Ecoli rRNA inh inactive, E-selectin induc inactive and Xi reactivation inactive.
